Only some compounds are listed: those with a hit (about 3% of all), similar ones and a draw of the others.
NPY-Y2 antag: blocks the human neuropeptide Y Y2 receptor | inhibition, % at 2.7 µM | 140,000 tested, 0.99% active | NPY-Y2 expressing cells, antagonist mode | P49146;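 further: 0% = vehicle with agonist challenge and 100% = reference antagonist with challenge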
Hsp70 act: switches on Hsp70 transcription | 200,000 tested, 0.04% active | HeLa Hsp70 promoter luciferase reporter, luminescence; scaled: vehicle 0, proteasome-inhibitor control 100% | activation, % at 10 µM | AID 1203;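 active means activation above the mean across all tested compounds plus 3 SD, cutoff set per campaign, cut at about 5.5% in these data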;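 further: 100% = MG132 at 30 µM as the positive control and 0% = DMSO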
Wee1 stabilizer: inhibitors of human Wee1 degradation; HeLa Luc-Wee1K328M stability, luciferase luminescence; 100% = proteasome inhibitor MG132 effect; reporter increase, % at 5 µM; 220,000 tested, 1.2% active; AID 1321;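 active means activation above the mean of all tested compounds plus 3 SD, set per screening run, cut at about 8.8% in these data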;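 further: cells exposed to compound for 20 h before luminescence read; 0% = DMSO alone and 100% = MG132 at 30 µM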
Target sequence (P30291 whole entry K328M): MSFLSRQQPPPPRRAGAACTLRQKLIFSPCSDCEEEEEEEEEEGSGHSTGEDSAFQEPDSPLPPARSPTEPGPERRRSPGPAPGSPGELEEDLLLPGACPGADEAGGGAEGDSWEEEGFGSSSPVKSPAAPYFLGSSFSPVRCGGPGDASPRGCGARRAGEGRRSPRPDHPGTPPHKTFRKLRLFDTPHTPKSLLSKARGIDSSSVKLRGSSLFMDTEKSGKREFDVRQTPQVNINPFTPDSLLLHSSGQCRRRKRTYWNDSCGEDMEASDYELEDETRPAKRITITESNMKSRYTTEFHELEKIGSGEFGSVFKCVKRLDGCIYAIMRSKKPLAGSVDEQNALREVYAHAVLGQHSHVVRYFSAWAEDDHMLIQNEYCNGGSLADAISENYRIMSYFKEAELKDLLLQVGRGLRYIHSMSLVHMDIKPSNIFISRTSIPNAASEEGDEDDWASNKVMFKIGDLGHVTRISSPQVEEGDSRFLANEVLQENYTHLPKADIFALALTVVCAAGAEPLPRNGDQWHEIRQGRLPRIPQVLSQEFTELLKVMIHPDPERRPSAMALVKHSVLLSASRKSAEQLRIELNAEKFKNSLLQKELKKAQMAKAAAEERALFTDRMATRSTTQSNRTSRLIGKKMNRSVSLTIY
NPY1 pot ag: human NPY-Y1 potentiation or agonism, primary screen. 220,000 tested, 0.37% active. activation, % at 3.6 µM. P25929. NPY-Y1 expressing cells, potentiator/agonist activation; in the data active means activation above about 33%, passing the limit was not always enough;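 further: cells stimulated with NPY at EC10 then isoproterenol at EC100; 0% = low agonist plus stimulus and 100% = saturating agonist plus stimulus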
NPY2 pot ag: human NPY-Y2 potentiation or agonism, primary screen. P49146. cells expressing NPY-Y2, potentiator/agonist read-out. activation, % at 3.6 µM. 220,000 tested, 0.45% active. AID 1359; in the data active means activation above about 27%;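 further: cells stimulated with NPY near EC25 plus isoproterenol at EC100; 0% = vehicle plus submaximal agonist and 100% = vehicle plus saturating agonist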
NPY Y1 blocker: antagonists of human neuropeptide Y receptor Y1 | P25929 | HEK293-CNG Y1 cells, membrane potential fluorescence; NPY at EC95, then isoproterenol | inhibition, % at 3.6 µM | 200,000 tested, 1% active | AID 1040;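 active means inhibition above the campaign mean inhibition of all tested compounds plus 3 SD, cut at about 20% in these data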;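 further: 0% = DMSO wells given NPY plus isoproterenol and 100% = isoproterenol alone without NPY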
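System: HEK293 cells with Y1 receptor plus CNG channel / Probe or stimulus: NPY 25 nM then isoproterenol 1 µM plus Ro 20-1724 25 µM / Compound: one concentration, 3.6 µM, in 0.4% DMSO / Schedule: compound incubation 1 h at room temperature, readout 45 min post-stimulation / Measured by: membrane potential fluorescence / Read-out: % inhibition of NPY effect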
NPY-Y1 ant conf: confirmation of human neuropeptide Y receptor Y1 antagonists; shares compounds with NPY Y1 blocker; HEK293-CNG NPY-Y1, membrane potential fluorescence, cAMP; NPY challenge against isoproterenol-raised cAMP; inhibition, % at 3.6 µM; 1,200 tested, 21% active; AID 1254; in the data active means inhibition above about 20%;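 further: 0% = vehicle with agonist plus stimulus and 100% = stimulus alone without agonist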
NPY-Y2 antag ct: antagonizes human NPY-Y2, counter-screen to NPY-Y1 antagonists; HEK293 NPY-Y2 CNG membrane potential fluorescence, antagonism; cells given NPY, then isoproterenol; inhibition, % at 3.6 µM; shares compounds with NPY Y1 blocker; 1,200 tested, 28% active;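 further: 0% = DMSO with agonist challenge and 100% = reference antagonist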
An asterisk follows results filed as active; nt = no result shown. Unless noted, no stated cut-off is given here; in the data, active means inhibition above about 17%; inactive means the rest.

SMILES	NPY-Y2 antag	Hsp70 act	Wee1 stabilizer	NPY1 pot ag	NPY2 pot ag	NPY Y1 blocker	NPY-Y1 ant conf	NPY-Y2 antag ct
CCCCCc1ccc(OCCOCCn2c[n+](C)c3ccccc32)c(CCCCC)c1	nt	-0.3	0.8	-37.9	-4.3	35.2*	42.2*	22.9*
CCc1ccc(NC(=O)c2ccccc2NC(=O)C2CCCO2)cc1 (stereo not given)	4.7	-0.2	0.3	-17.0	6.7	6.0	nt	nt
CC1CCC(C(C)C)C(OC(=O)C[n+]2cc(-c3ccc(Cl)cc3)n3c2CCCCC3)C1 (stereo not given)	nt	-0.3	-0.7	-43.9	-12.3	80.4*	45.1*	38.6*
O=c1c2ccccc2[nH]c2ccccc12	1.6	-0.1	4.2	-20.5	1.0	1.9	nt	nt
Cc1[nH]n(-c2ccccc2)c(=O)c1C(=O)c1ccc([N+](=O)[O-])cc1	nt	-0.1	2.2	7.2	-0.1	-0.3	nt	nt
C(=C\c1ccccc1)/CSc1nnc(-c2ccncc2)n1Cc1ccco1	1.3	-0.3	0.2	-19.5	6.4	-0.7	nt	nt
COCCNC(=O)C(c1cccs1)N(Cc1cccs1)C(=O)Cn1nnc2ccccc21 (stereo not given)	-3.5	-0.5	6.3	-28.0	-2.6	3.2	nt	nt
COc1ccc(C(c2c(C)n(C)n(-c3ccccc3)c2=O)c2c(C)n(C)n(-c3ccccc3)c2=O)cc1O	nt	0.4	-2.6	13.7	-7.0	56.5*	-0.6	0.0
Cc1ccnc(N2CCN(C(=O)CSc3nc4ccccc4nc3N3CCC(C)CC3)CC2)c1	nt	-0.3	1.0	-1.2	-7.8	23.8*	9.7	8.3
CC1Cc2ccccc2N1C(=S)NC(=O)c1ccc(Cl)cc1Cl (stereo not given)	7.2	0.2	-0.5	-18.1	0.7	24.8*	1.2	2.8
O=C(NCCN1C(=O)S/C(=C\c2ccccc2F)C1=O)C1CCN(S(=O)(=O)c2cccs2)CC1	14.9	-0.3	-2.3	2.5	-4.2	20.3*	8.9	10.1
CCCCCCC(=O)Nc1nc(C)c(-c2csc(Nc3ccc(Cl)cc3)n2)s1	5.3	-0.1	0.0	9.6	-9.0	24.9*	15.0	3.8
CCO[C@H]1OC(C(N)=O)=C[C@@H](C)[C@@H]1CCCO	nt	-0.1	-0.9	-20.2	-8.9	1.4	nt	nt
CC(C)NC(=O)c1onc(CSc2cccc3ccccc23)c1C(=O)O	10.1	-0.3	-0.9	-12.8	-43.9	21.5*	18.0	10.7
O=C(CCCCn1c(=O)[nH]c2ccccc2c1=O)N1CCN(c2cccc(C(F)(F)F)c2)CC1	1.6	-0.2	0.3	-55.9	4.1	20.9*	3.2	3.3
Cc1nc(N2CCCCC2)c2c(C)c(C(=O)Nc3ccccc3C(F)(F)F)sc2n1	nt	-0.2	5.2	-47.5	-37.2	26.9*	22.3*	14.7
Cc1ccc(CNc2ccc(Cl)cc2[N+](=O)[O-])cc1	5.4	0.2	0.1	-18.2	-18.1	24.3*	7.8	12.5
Clc1ccc(-n2nnnc2-c2cnc(-c3ccncc3)nc2-c2cccs2)cc1	15.1	-0.3	1.8	-57.9	-29.6	33.6*	14.2	17.9*
Cc1cc(C)c(C(=O)Cn2nc(C(=O)O)c3ccccc3c2=O)cc1C	nt	nt	-2.0	-21.1	-20.9	nt	nt	nt
COCCNC(=O)C(NC(=O)C1CCCCC1)C12CC3CC(CC(C3)C1)C2 (stereo not given)	nt	-0.3	0.2	15.9	-5.0	-1.9	nt	nt
O=C(COc1ccccc1)N(CCc1ccccc1)c1nc(-c2ccc(F)cc2)cs1	7.8	-0.3	8.6	-44.8	-31.6	37.3*	12.9	19.4*
NC(=O)c1cnn(-c2cc(Oc3ccccc3)ncn2)c1N	nt	-0.3	0.0	32.5	5.5	0.5	nt	nt
O=C(c1ccc(COc2ccc3ccccc3c2)o1)N1N=C(C(F)F)CC1(O)C(F)F (stereo not given)	-1.2	-0.3	-1.0	8.1	-12.7	-5.0	nt	nt
Cc1ccc(CSc2ncccc2C(=O)O)cc1	12.3	0.0	-1.6	-21.3	-14.6	22.9*	10.9	5.8
Cc1ccc(C)c(OCC(O)CN2CCC(C)CC2)c1C (stereo not given)	4.6	-0.3	-2.5	-4.4	-3.4	4.6	nt	nt
SMILES	NPY-Y2 antag	Hsp70 act	Wee1 stabilizer	NPY1 pot ag	NPY2 pot ag	NPY Y1 blocker	NPY-Y1 ant conf	NPY-Y2 antag ct
O=C(c1ccc(C(F)(F)F)cc1)C1CCCN(Cc2cccn2-c2ncccn2)C1 (stereo not given)	nt	-0.3	1.2	-21.2	-28.6	23.0*	15.9	17.9*
Cc1ccc(C)n1-c1ccccc1N1CCCCC1	nt	0.3	-2.2	8.7	12.4	56.2*	3.0	3.1
O=C(c1ccc(Cl)cc1)C1CCCN(Cc2cccn2-c2ccccn2)C1 (stereo not given)	nt	-0.3	-1.0	-37.6	-0.8	58.8*	31.8*	31.4*
CCc1ccc(NC(=O)CSCc2ccc(C(=O)O)cc2)cc1	nt	-0.1	-1.5	1.3	-9.2	0.2	nt	nt
CN1CCc2nc3sc(C(=O)C45CC6CC(CC(C6)C4)C5)c(N)c3cc2C1	-0.6	0.0	-1.1	15.1	22.1	3.2	nt	nt
CC1CC(C)CN(C2CCN(Cc3cccnc3)CC2)C1 (stereo not given)	1.1	-0.4	2.3	-0.1	7.5	20.8*	-0.2	4.2
CCc1nn2cc(-c3ccccc3)nc2s1	1.2	-0.5	-0.4	3.9	11.1	27.7*	-1.3	0.0
CCOC(=O)c1[nH]c(CO)c(C(=O)OCC)c1C	nt	nt	1.6	-8.3	11.8	nt	nt	nt
O=C(Cn1c(-c2cscn2)nc2ccccc21)Nc1cc(F)ccc1F	3.0	0.0	-1.2	-26.1	3.7	-0.1	nt	nt
COc1ccc(C(=O)C2CCCN(Cc3cccn3-c3ccccn3)C2)cc1F (stereo not given)	nt	-0.4	0.1	55.2*	44.5*	21.9*	13.7	-1.0
CCCc1[nH]nc2c1C(c1ccsc1)C(C#N)=C(N)O2 (stereo not given)	nt	0.1	1.1	14.8	-2.4	40.0*	37.5*	22.3*
Cc1cc(N2CCN(c3ccc(F)cc3)CC2)nc(-c2ccccc2)n1	3.3	0.1	-0.3	-42.4	-6.4	20.7*	3.4	5.8
CCNc1nc(NC(C)C)nc(Oc2ccc(/C=N/O)cc2)n1	-0.2	-0.3	1.3	-15.8	-11.6	-3.0	nt	nt
CC(=O)N(C)C(c1ccc(N(C)C)cc1)c1nnnn1-c1c(C)cccc1C (stereo not given)	6.5	0.1	-2.6	-11.2	0.4	23.8*	10.6	4.2
CCC(=O)Nc1ccc(C(=O)NNC(=O)Cc2ccccc2)cc1	0.3	-0.2	0.9	13.1	-8.7	-10.3	nt	nt
O=C1/C(=C\c2ccc(Br)o2)Cc2ccccc21	13.0	-0.1	0.7	-21.6	13.8	25.0*	15.5	7.5

Screens as filed in PubChem.
